Our source for the IC50 and Ratio values is ChEMBL document CHEMBL1125849, “Synthesis of the 2-amino-4-phosphonobutanoic acid analogues (E)- and (Z)-2-amino-2,3-methano-4-phosphonobutanoic acid and their evaluation as inhibitors of hippocampal excitatory neurotransmission” (J Med Chem, 1991).

Common to all, as to type: functional
Test [1] is filed under the species Rattus norvegicus. The test is described as follows: Inhibitory activity against Hippocampal Excitatory Neurotransmission using medial perforant path (MPP) in rat hippocamapl slice Tested as racemic mixtures. A digest of the protocol: (§1)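 Rat transverse hippocampal slices (450 μm) from urethane-anesthetized animals, held in oxygenated bicarbonate medium, pH 7.4. Recording in a microperfusion chamber at 34 °C. Field potentials in the dentate molecular layer: outer third for LPP, middle third for MPP. Placement checked with L-AP4. Drug started at threshold and doubled every 4 min. IC50 taken from fractional response versus log concentration, as a weighted mean.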

The species entered for test [2] is Rattus norvegicus. The test is described as follows: Inhibitory activity against Hippocampal Excitatory Neurotransmission using lateral perforant path (LPP)in rat hippocamapl slice Tested as racemic mixtures. In short, it runs like this:
as §1

Test [3] in a line: Ratio is IC50 vales of medial perforant path (MPP) to that of lateral perforant path (LPP). In short, it runs like this: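 Ratio of MPP to LPP IC50 values from rat hippocampal slice field-potential recordings. Dentate molecular layer recorded, middle third (MPP) and outer third (LPP), at 34 °C. Concentration doubled every 4 min. Each IC50 is a weighted mean taken from fractional-response versus log-concentration curves.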

Setting [4] is: Rattus norvegicus, Perforant path.

What is called IC50 is the midpoint of a concentration-inhibition curve.

In the case of `N[C@]1(C(=O)O)CC[C@H](P(=O)(O)O)C1`, the half-maximal inhibitory concentration (IC50) in the test listed under Rattus norvegicus [1] (setting [4]) came out at 1.85 mM; in the test listed under Rattus norvegicus [2] (setting [4]), 130 µM. Further, the Ratio in test [3] was determined as 31.
The matching figures for `N[C@]1(C(=O)O)CC[C@@H](P(=O)(O)O)C1`: 2.4 mM, 960 µM and 2.5.
`N[C@@H](CCP(=O)(O)O)C(=O)O`: the Ratio in test [3] is on record as 18.
For the compound `NC1(C(=O)O)CC1CP(=O)(O)O` (stereo in doubt; 5), the half-inhibitory concentration (IC50) in the test filed under Rattus norvegicus [1] turned out to be 1.58 mM; in the test filed under Rattus norvegicus [2], 18 µM. The Ratio in test [3] was determined as 88.
As for `NC1(C(=O)O)CC1CP(=O)(O)O` (stereo in doubt; 6), the concentration for half-maximal inhibition (IC50) in the test filed under Rattus norvegicus [1] turned out to be 0.081 mM; in the test listed under Rattus norvegicus [2] (setting [4]), 17 µM. Further, the Ratio in test [3] was found to be 4.8.
